The text below walks through data of ChEMBL document CHEMBL1156857, “N-Acetamideindolecarboxylic acid allosteric 'finger-loop' inhibitors of the hepatitis C virus NS5B polymerase: discovery and initial optimization studies” (Bioorg Med Chem Lett, 2010).

A short description of assay [1]: Inhibition of histidine-tagged HCV NS5Bdelta21 by scintillation proximity assay. Further details: species or system Hepacivirus hominis; call rule not given here. The essentials:
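Soluble truncated NS5B at 12 nM. Reaction contains 0.01% w/v BSA, with no dodecyl-β-D-maltoside or IGEPAL. Other conditions follow an earlier method. IC50 is the mean of duplicate experiments on two separate weighings.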
(In general: In a scintillation proximity assay essentially only radioactivity close to the scintillant gives light.)

Assay [2] can be described thus: Inhibition of calf thymus DNA-directed RNA polymerase 2. Further details: species or system Bos taurus.
In a further assay the test system is Hepatitis C virus. Put plainly: Antiviral activity against Hepatitis C virus subtype 1b infected in human Huh7 cells assessed as inhibition of viral RNA replication. Type of assay: functional, organism-based, Hepacivirus hominis, genotype 1b, Huh-7. The essentials: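 Stable subgenomic HCV genotype 1b replicon in Huh-7 cells carrying a modified luciferase reporter. EC50 from duplicate or more determinations. Some inhibitors were also run in a 72 h replicon format, with HCV RNA normalized to total cellular RNA. Cytotoxicity checked as TC50.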

Setting [3] is: Hepatitis C virus, genotype 1b, Huh-7, read-out: EC50.

What is called IC50 is the concentration needed to halve the response being measured. Higher therefore signals a need for much substance. One may read the EC50 as the concentration giving half of the maximal effect.

`O=C(O)c1ccc2c(C3CCCCC3)c(-c3ccoc3)n(Cc3ccccc3)c2c1` registered an IC50 in assay [1] of 0.25 µM. This counts as sub-micromolar.
As to `CN(C(=O)Cn1c(-c2ccoc2)c(C2CCCCC2)c2ccc(C(=O)O)cc21)C1CCCCC1`, the half-maximal inhibitory concentration (IC50) is 0.11 µM in assay [1] and more than 250 µM in assay [2].
As for `O=C(O)c1cccc(Cn2c(-c3ccoc3)c(C3CCCCC3)c3ccc(C(=O)O)cc32)c1`, in assay [1], the 50% inhibitory concentration (IC50) amounted to 0.07 µM.
On to `O=C(O)c1ccc2c(C3CCCCC3)c(-c3cc4ccccc4s3)n(CC(=O)N3CCC(N4CCCC4)CC3)c2c1`, for which the EC50 in the assay with Hepatitis C virus (setting [3]) was found to be 1 µM. The IC50 in assay [1] was 0.16 µM; in assay [2], more than 250 µM.
With `COCCN(C)C(=O)Cn1c(-c2ccoc2)c(C2CCCCC2)c2ccc(C(=O)O)cc21`, the EC50 with Hepatitis C virus (setting [3]) was 1.3 µM. Also, the IC50 was 0.05 µM in assay [1] and more than 250 µM in assay [2].
Take `O=C(O)c1ccc2c(C3CCCCC3)c(-c3cccs3)n(CC(=O)N3CCOCC3)c2c1`: the EC50 in the assay with Hepatitis C virus (setting [3]) is 0.6 µM. Moreover, the IC50 in assay [1] is 0.03 µM; in assay [2] it was more than 250 µM.
For `CN(C)C(=O)Cn1c(-c2cc3ccccc3s2)c(C2CCCCC2)c2ccc(C(=O)O)cc21`, the concentration giving a half-maximal response (EC50) in the assay on Hepatitis C virus (setting [3]) was 2.5 µM. For the same compound, the IC50 was 0.21 µM in assay [1] and more than 250 µM in assay [2].
Regarding `O=C(O)c1ccc2c(C3CCCCC3)c(-c3ccco3)n(CC(=O)N3CCOCC3)c2c1`, the half-maximal effective concentration (EC50) in the assay on Hepatitis C virus (setting [3]) was found to be 1 µM. For the same compound, the figures for the IC50 in assay [1] and in assay [2] were 0.04 µM and more than 250 µM, respectively.
`CCN(Cc1ccncc1)C(=O)Cn1c(-c2ccoc2)c(C2CCCCC2)c2ccc(C(=O)O)cc21`: the IC50 in assay [1] was 0.04 µM; in assay [2], more than 250 µM.
As for `CCn1c(-c2ccoc2)c(C2CCCCC2)c2ccc(C(=O)O)cc21`, in the assay with Hepatitis C virus (setting [3]), the EC50 is more than 10 µM. In assay [1], the IC50 turned out to be 0.07 µM.
Regarding `O=C(O)c1ccc2c(C3CCCCC3)c(-c3ccoc3)[nH]c2c1`, the EC50 in the assay on Hepatitis C virus (setting [3]) turned out to be 6.7 µM. This compound registered an IC50 in assay [1] of 0.03 µM.
In the case of `CN(C)C(=O)Cn1c(-c2ccccn2)c(C2CCCCC2)c2ccc(C(=O)O)cc21`, in the assay on Hepatitis C virus (setting [3]), the EC50 stood at 3.4 µM. Besides, the IC50 in assay [1] was 0.24 µM; in assay [2] it was more than 250 µM.
In the case of `CC(C)N(C)C(=O)Cn1c(-c2ccoc2)c(C2CCCCC2)c2ccc(C(=O)O)cc21`, in the assay on Hepatitis C virus (setting [3]), the EC50 is 0.8 µM. Further, the IC50 in assay [1] was 0.03 µM; in assay [2], more than 250 µM.
`O=C(Cn1c(-c2ccoc2)c(C2CCCCC2)c2ccc(C(=O)O)cc21)NCC1CCCCC1`: the 50% inhibitory concentration (IC50) was 0.12 µM in assay [1] and more than 250 µM in assay [2].
For `O=C(O)c1ccc2c(C3CCCCC3)c(-c3ccccn3)n(CC(=O)N3CCC(N4CCCC4)CC3)c2c1`, in assay [2], the IC50 is more than 250 µM.
In the case of `O=C(O)c1ccc2c(C3CCCCC3)c(-c3cnccn3)n(CC(=O)N3CCC(N4CCCC4)CC3)c2c1`, in the assay on Hepatitis C virus (setting [3]), the EC50 turned out to be 10 µM. Besides, the values for the IC50 in assay [1] and in assay [2] were 0.06 µM and more than 250 µM, respectively.
Turning to `O=C(O)c1ccc2c(C3CCCCC3)c(-c3cc4ccccc4s3)n(CC(=O)N3CCOCC3)c2c1`, in the assay with Hepatitis C virus (setting [3]), the EC50 stood at 1.1 µM. The IC50 was 0.16 µM in assay [1] and more than 250 µM in assay [2].
For the compound `O=C(O)c1ccc2c(C3CCCCC3)c(-c3ccoc3)n(CC(=O)N3CCC(C(=O)O)CC3)c2c1`, the EC50 in the assay with Hepatitis C virus (setting [3]) is more than 94 µM. Further, the results for the IC50 in assay [1] and in assay [2] were 0.03 µM and more than 250 µM, respectively.
`O=C(O)c1ccc2c(C3CCCCC3)c(-c3ccoc3)n(CC(=O)N3CCCC3)c2c1`: the IC50 in assay [1] is 0.04 µM; in assay [2], more than 250 µM.
Turning to `CN1CCCN(C(=O)Cn2c(-c3ccoc3)c(C3CCCCC3)c3ccc(C(=O)O)cc32)CC1`, the EC50 in the assay on Hepatitis C virus (setting [3]) amounted to 0.33 µM. Further, the figures for the IC50 in assay [1] and in assay [2] were 0.02 µM and more than 250 µM, respectively.
In the case of `C=C(C)n1c(-c2ccoc2)c(C2CCCCC2)c2ccc(C(=O)O)cc21`, the EC50 in the assay on Hepatitis C virus (setting [3]) is more than 10 µM. For the same compound, in assay [1], the IC50 stood at 0.36 µM.
Take `CN(C)CCN(C)C(=O)Cn1c(-c2ccoc2)c(C2CCCCC2)c2ccc(C(=O)O)cc21`: the EC50 with Hepatitis C virus (setting [3]) was determined as 0.44 µM. The concentration for half-maximal inhibition (IC50) is 0.02 µM in assay [1] and more than 250 µM in assay [2].
Regarding `O=C(O)c1ccc2c(c1)nc(-c1ccoc1)n2C1CCCCC1`, the EC50 result in the assay with Hepatitis C virus (huh-7) is recorded as “Not Active”. The compound further returned an IC50 in assay [1] of 1.1 µM.
With `O=C(O)c1ccc2c(C3CCCCC3)c(-c3ccccn3)n(CC(=O)N3CCOCC3)c2c1`, the IC50 in assay [2] was more than 250 µM.
Consider `O=C(O)CCn1c(-c2ccoc2)c(C2CCCCC2)c2ccc(C(=O)O)cc21`, for which 0.21 µM corresponded to half-maximal inhibition in assay [1] (IC50).
As to `Nc1ccccc1Cn1c(-c2ccoc2)c(C2CCCCC2)c2ccc(C(=O)O)cc21`, the EC50 in the assay on Hepatitis C virus (setting [3]) was determined as 2.9 µM. The compound further yielded an IC50 in assay [1] of 0.09 µM.
For `CC(C)N(C(=O)Cn1c(-c2ccoc2)c(C2CCCCC2)c2ccc(C(=O)O)cc21)C(C)C`, the EC50 in the assay on Hepatitis C virus (setting [3]) amounted to 2.3 µM. Besides, the IC50 in assay [1] is 0.07 µM; in assay [2] it was more than 250 µM.
Turning to `CN(C)CCCN(C)C(=O)Cn1c(-c2ccoc2)c(C2CCCCC2)c2ccc(C(=O)O)cc21`, the EC50 with Hepatitis C virus (setting [3]) was determined as 0.58 µM. Besides, the IC50 in assay [1] was 0.02 µM; in assay [2], more than 250 µM.
With `NC(=O)Cn1c(-c2ccoc2)c(C2CCCCC2)c2ccc(C(=O)O)cc21`, the EC50 with Hepatitis C virus (setting [3]) stood at 2.4 µM. The compound further displayed an IC50 in assay [1] of 0.04 µM.
As for `O=C(O)c1ccc2c(C3CCCCC3)c(-c3cnccn3)n(CC(=O)N3CCOCC3)c2c1`, the IC50 is 0.1 µM in assay [1] and more than 250 µM in assay [2].
Regarding `O=C(O)c1ccc2c(C3CCCCC3)c(-c3ccoc3)n(CCO)c2c1`, in the assay on Hepatitis C virus (setting [3]), the EC50 is more than 10 µM. The compound also came in with an IC50 in assay [1] of 0.1 µM.
In the case of `CC(C)NC(=O)Cn1c(-c2ccoc2)c(C2CCCCC2)c2ccc(C(=O)O)cc21`, the IC50 in assay [1] was 0.05 µM; in assay [2], more than 250 µM.
As for `CC(C(=O)O)n1c(-c2ccoc2)c(C2CCCCC2)c2ccc(C(=O)O)cc21` (racemic), the IC50 in assay [1] was 2.8 µM.
The same measure, in the same setting: to `O=C(O)c1ccc2c(C3CCCCC3)c(-c3ccoc3)n(Cc3ccccn3)c2c1` belongs 0.13 µM; to `O=C(O)c1ccc(Cn2c(-c3ccoc3)c(C3CCCCC3)c3ccc(C(=O)O)cc32)cc1`, 0.04 µM.
As for `CN(C)C(=O)Cn1c(-c2cnccn2)c(C2CCCCC2)c2ccc(C(=O)O)cc21`, the IC50 is 0.16 µM in assay [1] and more than 250 µM in assay [2].
Take `CCOC(=O)Cn1c(-c2ccoc2)c(C2CCCCC2)c2ccc(C(=O)O)cc21`: the EC50 in the assay with Hepatitis C virus (setting [3]) amounted to 8.5 µM. The compound also showed an IC50 in assay [1] of 0.09 µM.
In turn, `Cc1cccc(C)c1Cn1c(-c2ccoc2)c(C2CCCCC2)c2ccc(C(=O)O)cc21` gave an IC50 in assay [1] of more than 138 µM.
As to `Cn1c(-c2ccoc2)c(C2CCCCC2)c2ccc(C(=O)N[C@@H](Cc3c[nH]c4ccc(O)cc34)c3cscn3)cc21`, the EC50 in the assay on Hepatitis C virus (setting [3]) was 0.05 µM. The IC50 in assay [1] is 0.1 µM.
As to `Nc1cccc(Cn2c(-c3ccoc3)c(C3CCCCC3)c3ccc(C(=O)O)cc32)c1`, the EC50 in the assay on Hepatitis C virus (setting [3]) was more than 8 µM. In assay [1], this compound showed an IC50 of 0.13 µM.
Turning to `COCCNC(=O)Cn1c(-c2ccoc2)c(C2CCCCC2)c2ccc(C(=O)O)cc21`, the IC50 was 0.05 µM in assay [1] and more than 250 µM in assay [2].
Compound `O=C(O)Cn1c(-c2ccoc2)c(C2CCCCC2)c2ccc(C(=O)O)cc21` yielded an IC50 in assay [1] of 0.06 µM. This lies in the double-digit nanomolar range.
Consider `C=CCn1c(-c2ccoc2)c(C2CCCCC2)c2ccc(C(=O)O)cc21`, for which the EC50 with Hepatitis C virus (setting [3]) was more than 10 µM. In assay [1], this compound registered a 50% inhibitory concentration (IC50) of 0.08 µM.
Consider `O=C(Cn1c(-c2ccoc2)c(C2CCCCC2)c2ccc(C(=O)O)cc21)NCc1ccccc1`, for which the figures for the 50% inhibitory concentration (IC50) in assay [1] and in assay [2] were 0.06 µM and more than 250 µM, respectively.
In turn, `Cc1ccccc1Cn1c(-c2ccoc2)c(C2CCCCC2)c2ccc(C(=O)O)cc21` displayed an IC50 in assay [1] of 0.29 µM.
As to `O=C(Cn1c(-c2ccoc2)c(C2CCCCC2)c2ccc(C(=O)O)cc21)Nc1ccccc1`, the figures for the IC50 in assay [1] and in assay [2] were 0.08 µM and more than 250 µM, respectively.
